Measured values collected from several papers.
Each line is one published result; the experiments were not run side by side.
Effect on: enzyme activity
Mode: inhibitor
EGFR: Epidermal growth factor receptor (EGFR, Homo sapiens, UniProt P00533)
CDK6 with cyclin D3: Cyclin-dependent kinase 6, with cyclin D3 (CDK6, Homo sapiens, UniProt Q00534)
YCK2: Serine/threonine protein kinase YCK2 (YCK2, Candida albicans, UniProt A0A1D8PKB4)
MTOR: Serine/threonine-protein kinase mTOR (MTOR, Homo sapiens, UniProt P42345)
CA2: Carbonic anhydrase 2 (CA2, Bos taurus, UniProt P00921)

CCCCNC(c1ccccc1)c1c(N)[nH]c(=O)[nH]c1=O (stereo not drawn) — IC50 (EGFR): 988 nM
CC(=O)c1nc2ccccc2n1Cc1cn([C@@H]2OC[C@@H](O)[C@H](O)[C@H]2O)nn1 — IC50 (EGFR): 132 nM
CNS(=O)(=O)c1ccc(Nc2ncc(C(F)(F)F)c([C@H]3CC[C@@](C)(O)CC3)n2)c(C)c1 — IC50 (CDK6 with cyclin D3; radiometric): 8650 nM
c1ccc(-c2[nH]ccc2-c2ccnc3ccccc23)nc1 — IC50 (YCK2; ADP detection): 4900 nM
COc1ccc(-c2ccc3c(N4CCOC[C@@H]4C)nc(N4CCOC[C@@H]4C)nc3n2)cc1COCCOCCOCCOCCONC(=O)c1ccc(F)c(F)c1Nc1ccc(I)cc1F — IC50 (MTOR; FRET): 28 to 40 nM
CCCCCCCCCCCC[N+]1(C)CCOCC1 — IC50 (EGFR; ELISA): 1350 nM
NS(=O)(=O)c1ccc(-n2nc(C(=O)NN=Cc3ccc(O)cc3)cc2-c2ccccc2)cc1 — IC50 (Serine/threonine-protein kinase B-raf (BRAF, Homo sapiens, UniProt P15056, V600E)): 18500 nM
c1ccc(-c2n[nH]cc2-c2ccncn2)nc1 — IC50 (YCK2; ADP detection): 1600 nM
Cc1cc(S(=O)(=O)NCCO[C@H]2CC[C@H](CN3CCC(c4ccn5c(N6CCC(=O)NC6=O)cnc5c4)CC3)CC2)ccc1Nc1ncc2cc(Cl)c(=O)n(C3CCCC3)c2n1 — IC50 (CDK6 with cyclin D3; radiometric): 153 nM
N=C(N)c1ccc(OCCCCCOc2ccc(C(=N)N)cc2)cc1 — IC50 (Neutrophil elastase (ELANE, Homo sapiens, UniProt P08246); absorbance): > 100000 nM
O=C(/C=C/c1ccc(F)cc1)c1nc2ccccc2n1Cc1cn([C@@H]2OC[C@@H](O)[C@H](O)[C@H]2O)nn1 — IC50 (EGFR): 75 nM
N#Cc1ccc(NC(=O)Nc2ccccc2)cc1 — IC50 (SRSF protein kinase 3 (SRPK3, Homo sapiens, UniProt Q9UPE1); FRET): 5700 nM
COc1c(Cl)cccc1Nc1c(-c2ccncc2OC[C@@H]2COCCO2)[nH]c2c1C(=O)NCC2 — IC50 (EGFR; TR-FRET): < 0.5 nM
COc1ccc(-c2ccc3c(N4CCOC[C@@H]4C)nc(N4CCOC[C@@H]4C)nc3n2)cc1COC(=O)CCOCCOCCOCCONC(=O)c1ccc(F)c(F)c1Nc1ccc(I)cc1F — IC50 (MTOR; FRET): 40.5 nM
CNC(c1ccccc1)c1c(N)[nH]c(=O)[nH]c1=O (stereo not drawn) — IC50 (EGFR): 4600 nM
Nc1cnccc1Nc1ccc(Cl)c(Cl)c1 — IC50 (SMUG1 (Homo sapiens, UniProt Q53HV7)): > 100000 nM
Oc1ccccc1-c1n[nH]cc1-c1ccnc2ccccc12 — IC50 (YCK2; ADP detection): 350 nM
O=C1C[C@@H](c2ccc(O)cc2)Oc2cc(O)cc(O)c21 — IC50 (CA2; absorbance): 68900 nM
c1ccc(-c2n[nH]cc2-c2ccncc2)nc1 — IC50 (YCK2; ADP detection): 520 nM
Cc1cc2c(C(N)=O)c(N)n(-c3c(C)ccc(O)c3C)c2nc1C — IC50 (Serine/threonine-protein kinase B-raf (BRAF, Homo sapiens, UniProt P15056); ADP detection): 15.3 nM
CNS(=O)(=O)c1ccc(Nc2ncc(C(F)(F)F)c(N3CCC[C@](C)(O)C3)n2)c(C)c1 — IC50 (CDK6 with cyclin D3; radiometric): 3550 nM
O=C1/C(=C/c2ccc3ccccc3c2O)NC(=S)N1c1ccccc1 — IC50 (EGFR; ELISA): 183 nM
COc1ccc(N2CCN(Cc3cn4c(-c5ccc(Br)cc5)nnc4s3)CC2)cc1 — IC50 (Ferroptosis suppressor protein 1 (AIFM2, Homo sapiens, UniProt Q9BRQ8, S364A/T363A); absorbance): 61 nM
NS(=O)(=O)c1ccc(Nc2nc3nc(=S)[nH]c(-c4cccc(O)c4)c3s2)cc1 — IC50 (CA2; absorbance): 62.7 nM
